TCR CD3 inh = human TCR-CD3 binding inhibition. AID 651800. hit rate 0.37% among 360,000. inhibition, % at 9.4 µM. TAMRA-labeled TCR probe fluorescence, biochemical; in the data active = inhibition above about 19%;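 also: recombinant mutant TCR 2C K166C tagged with TAMRA read by polarization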
SIAE primary = human SIAE inhibition, primary screen; SIAE FP-Rh probe binding, fluorescence polarization; inhibition, % at 9.66 µM; hit rate 0.69% among 370,000; AID 1053197;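 active = inhibition above a cutoff: mean of compounds within the control limits plus 3 SD of those, cut at about 17% in these data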
ABHD4 inh = inhibits mouse alpha/beta hydrolase domain 4 | purified mABHD4, FP-Rh probe fluorescence polarization | inhibition, % at 8.92 µM | hit rate 0.54% among 370,000 | AID 720543;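 active = inhibition exceeding the mean over every tested compound plus 3 SD, cut at about 30% in these data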
Target sequence (Q8VD66 whole entry, looked up, the tested form may be a part): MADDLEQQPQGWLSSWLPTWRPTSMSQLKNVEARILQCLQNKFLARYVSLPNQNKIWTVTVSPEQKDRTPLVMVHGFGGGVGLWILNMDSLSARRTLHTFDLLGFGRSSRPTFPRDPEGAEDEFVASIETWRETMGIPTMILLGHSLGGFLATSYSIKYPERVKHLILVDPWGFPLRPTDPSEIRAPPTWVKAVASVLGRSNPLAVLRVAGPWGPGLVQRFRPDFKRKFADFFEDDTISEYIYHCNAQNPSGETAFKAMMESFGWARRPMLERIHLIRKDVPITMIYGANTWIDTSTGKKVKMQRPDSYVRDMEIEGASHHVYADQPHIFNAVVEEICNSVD
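system = mouse ABHD4 enzyme, wild type | medium = HEPES pH 7.0, NaCl, Pluronic buffer | also added = FP-Rh probe | incubation = Enzyme–compound pre-incubation 45 min, then probe 60 min, both 25 °C | technique = fluorescence polarization, excitation 525 nm, emission 598 nm, BODIPY TMR filters | controls = S159A mutant high control, sample median low control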
HTRA1 inhibitor = HTRA1 (human) protease inhibition | recombinant HTRA1, FP-rhodamine activity-based probe, fluorescence polarization | inhibition, % at 5.96 µM | hit rate 0.5% among 340,000; in the data active = inhibition above about 36%
LEDGF integ inh = blocks HIV-1 LEDGF/p75-dependent DNA integration | TR-FRET IN-LEDGF/p75 DNA integration, Eu/Cy5 | inhibition, % at 3.7 µM | hit rate 0.64% among 370,000 | AID 743269;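 active = inhibition above the screen-wide mean plus 3 SD, cut at about 13% in these data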;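 also: signal is the Cy5 over europium emission ratio at 671 and 618 nm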
TDP2 absorb = TDP2 (human) inhibition, absorbance primary screen. O95551. recombinant TDP2, T5PNP hydrolysis, p-nitrophenol absorbance 415 nm. inhibition, % at 12.8 µM. hit rate 0.34% among 370,000. AID 720702;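 active = inhibition above the mean of all tested compounds plus 3 SD, set per campaign, cut at about 25% in these data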
Target sequence (O95551 whole entry, looked up): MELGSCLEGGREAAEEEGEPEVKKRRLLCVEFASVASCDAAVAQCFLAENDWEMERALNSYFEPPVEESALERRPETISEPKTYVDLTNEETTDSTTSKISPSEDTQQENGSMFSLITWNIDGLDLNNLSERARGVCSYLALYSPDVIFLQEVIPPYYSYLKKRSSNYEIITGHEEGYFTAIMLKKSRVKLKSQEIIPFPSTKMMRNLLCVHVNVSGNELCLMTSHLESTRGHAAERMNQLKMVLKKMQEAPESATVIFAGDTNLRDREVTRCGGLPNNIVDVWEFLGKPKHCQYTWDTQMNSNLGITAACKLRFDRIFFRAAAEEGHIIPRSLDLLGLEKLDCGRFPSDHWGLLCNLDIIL
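Assay system: Recombinant human TDP2 | Quantity: 120 nM TDP2 per well | Incubation: 2 h at 37 °C | Signal: Epi absorbance | Evaluation: Percent inhibition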
SIAE confirm = confirmation of human SIAE inhibitors | shares compounds with SIAE primary | SIAE FP-Rh activity-based probe, fluorescence polarization | hit rate 13% among 2,300 | AID 1117263 | inhibition, % at 9.66 µM;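 active = mean inhibition of the replicates above the hit cutoff set in the primary screen, cut at about 17% in these data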;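 also: inhibitors lower polarization as more probe stays unbound to SIAE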
Each line names hits and unclear results; the compound was inactive in the other large screens (follow-up assays come after a bar, where shown). Most compounds without a hit are left out; they make up all but 2.2% or so of the library.

O=C(Nc1ccccc1N1CCOCC1)c1cc(-c2ccncc2)nc2ccccc12	SIAE primary 22 | SIAE confirm inactive
COCCNC(=O)c1nc2ccccc2s1	SIAE primary 19 | SIAE confirm inactive
COCCCNC(=O)[C@H]1O[C@@H](n2cnc3c(=O)[nH]c(N)nc32)[C@H](O)[C@@H]1O	none (no result: HTRA1 inhibitor)
CCOc1ccc(/C=C2/SC(=O)NC2=S)cc1	SIAE primary active | SIAE confirm inactive
Cc1ccc(S(=O)(=O)N2CCOC23CCN(S(=O)(=O)c2cccs2)CC3)cc1	SIAE primary 18 | SIAE confirm inactive
Cc1ccccc1-c1cc2nc(NCc3ccncc3)n(C)c(=O)c2s1	none (no result: HTRA1 inhibitor)
CCCc1cc(=O)[nH]c(SCC(=O)Nc2sccc2C#N)n1	SIAE primary 17 | SIAE confirm inactive
O=C(CSc1nnc(-c2ccccc2)n1-c1ccccc1)NN=Cc1ccc(-c2ccccc2)cc1	none (no result: TCR CD3 inh, HTRA1 inhibitor)
C/C(=N/NC(=S)Nc1cccc(C)c1)c1cccc([N+](=O)[O-])c1	none
CCNC(=O)NC(=O)C(C)Sc1nnc(COc2ccccc2Cl)o1 (configuration not stated)	SIAE primary 28.7 | SIAE confirm inactive
Cc1ccc(-c2nn(-c3ccccc3)cc2C(=O)N2CCN(C3CCS(=O)(=O)C3)CC2)cc1 (configuration not stated)	none
CCN1CCCC1CNC(=O)C(=O)NC(C)c1ccccc1 (configuration not stated)	SIAE primary 19 | SIAE confirm inactive
O=C(C1CCCN(S(=O)(=O)c2cccc3ccccc23)C1)N1CCN(Cc2ccccc2)CC1 (configuration not stated)	none (no result: TCR CD3 inh, HTRA1 inhibitor)
FC(F)(F)c1ccc(Cn2ccc3ccc(-c4ccc5ccn(Cc6ccccc6)c5c4)cc32)cc1	none (no result: TCR CD3 inh, HTRA1 inhibitor)
O=C(CSc1nnc(-c2cccc(F)c2)o1)NC1CCCC1	SIAE primary 19.9 | SIAE confirm inactive
CS(=O)(=O)N(CC(=O)N1CCN(Cc2ccccc2)CC1)c1ccccc1Br	SIAE primary 19 | SIAE confirm inactive
O=C(N/N=C\c1cc(Br)ccc1O)c1ccc(S(=O)(=O)N2CCCCC2)cc1	SIAE primary 32.1 | SIAE confirm 39.4
Cc1ccc(S(=O)(=O)NCCCN(C)C)cc1	SIAE primary 19.1 | SIAE confirm inactive
Cc1ccc(Nc2nnc(SCC(=O)Nc3ccccc3[N+](=O)[O-])s2)cc1	SIAE primary 25 | SIAE confirm inactive
O=C(N1CCN(c2ccccn2)CC1)C(Cl)(Cl)Cl	none
C[C@H](CO)N1C[C@H](C)[C@@H](CN(C)C(=O)Nc2cccc(C(F)(F)F)c2)OCc2cn(nn2)CCCC1=O	none (no result: HTRA1 inhibitor)
Cc1ccc(CNC(=O)c2ccc(S(=O)(=O)N3CCCC3)cc2)cc1	none
CN(C)c1cccc(CNC(=O)c2csc([C@@H]3O[C@H](CO)[C@H](O)[C@H](O)[C@H]3O)n2)c1	SIAE primary 20 (no result: HTRA1 inhibitor) | SIAE confirm inactive
O=C1N2CCc3ccccc3C2CS(=O)(=O)N1Cc1ccc(F)cc1 (configuration not stated)	none (no result: TCR CD3 inh, HTRA1 inhibitor)
Oc1ccc(N=Nc2nc(-c3ccccc3)c(-c3ccccc3)[nH]2)cc1	SIAE primary 37 | SIAE confirm inactive
Oc1ccc(/C=N/Nc2ccc3ccccc3c2)c(O)c1	SIAE primary 21 | SIAE confirm inactive
CCCCCCn1c(N(CC)CC)nc2c1c(=O)[nH]c(=O)n2C	SIAE primary 22.7 | SIAE confirm inactive
COc1ccc(Oc2c(Cl)cnn(-c3cc(C)cc(C)c3)c2=O)cc1	none (no result: TCR CD3 inh, HTRA1 inhibitor)
COc1cc(/C=N/N=C2/NC(=O)C(c3ccccc3)S2)ccc1O (configuration not stated)	SIAE primary 18.7 | SIAE confirm inactive
O=C(Nc1ncccc1O)c1cccc(S(=O)(=O)NCc2ccccc2)c1	none
COC(=O)CC1=NN(c2ccc(OC)cc2)C(=O)/C1=C\c1ccc(Cl)cc1	SIAE primary 17 | SIAE confirm inactive
COc1ccc(C(=O)OCC(=O)c2ccc(CNC(C)=O)s2)cc1	SIAE primary 24 | SIAE confirm inactive
COc1ccc(CNC(=O)C2CSC(=O)C2)cc1 (configuration not stated)	SIAE primary 20 | SIAE confirm inactive
COc1cccc(C(CC2=CCCCC2)NC(=O)C(F)(F)F)c1 (configuration not stated)	none (no result: HTRA1 inhibitor)
CCCCN1C(=O)C(=O)N(CC(=O)N2CCc3ccccc32)C1=O	none
CCCOc1ccc(OCCN2CCCC(C)C2)cc1 (configuration not stated)	SIAE primary 20 | SIAE confirm inactive
O=C(/C=C/c1ccc(F)cc1)c1ccc(N2CCOCC2)cc1	none
Cn1c2ccccc2c2cc(/C=N/NC(=O)c3ccc(N)cc3)ccc21	SIAE primary 24.5 | SIAE confirm inactive
CNC(=S)N/N=C/c1cn(Cc2ccc(F)cc2)c2ccccc12	SIAE primary 18.8 | SIAE confirm inactive
Cc1nc(N2CCN(S(=O)(=O)c3ccc(Br)cc3)CC2)c2c(C)c(C)sc2n1	SIAE primary 18.8 | SIAE confirm inactive
S=C(NCCN1CCOCC1)N/N=C/c1cccs1	none
Cc1cc(NC(=O)CSc2nc(-c3cccs3)cc(C(F)(F)F)n2)no1	none
CCN(CC)S(=O)(=O)c1ccc(O)c(C(=O)OCC(=O)N2CCCC2)c1	none
CN=c1scc(-c2cccs2)n1/N=C/c1ccccc1O	none
O=C(NC1CCCCN(Cc2cccc(F)c2)C1=O)c1ccc2ccccc2c1 (configuration not stated)	none (no result: TCR CD3 inh, HTRA1 inhibitor)
COc1cc(/C=N/NC(N)=O)ccc1OC(=O)c1cccs1	none
Cc1nn(C)c(Cl)c1CN1CCC(CO)(CCOc2ccccc2)CC1	SIAE primary 17 | SIAE confirm inactive
Cn1c(SC2CCCC2)nnc1-c1ccco1	none (no result: TCR CD3 inh, HTRA1 inhibitor)
COC(=O)Cc1nnn2c1[C@H](C)[C@H](c1ccccc1Br)OC[C@@H]2c1ccccc1	none (no result: HTRA1 inhibitor)
Nc1ccc(C(=O)N/N=C/c2cn(Cc3ccccc3F)c3ccccc23)cc1	SIAE primary 20.3 | SIAE confirm inactive
CN1C=Nc2c(ncn2C2CCC(CO)O2)C1O (configuration not stated)	none (no result: HTRA1 inhibitor)
CCn1c(CCl)nc2cc(S(=O)(=O)N3CCOCC3)ccc21	SIAE primary 17.8 (no result: HTRA1 inhibitor) | SIAE confirm inactive
CCOC(=O)C1=C(c2ccccc2)NC(N)=NC1c1ccc(OCc2ccc(Cl)cc2)c(OC)c1 (configuration not stated)	SIAE primary 18 | SIAE confirm 17

Screens deposited in PubChem by The Scripps Research Institute Molecular Screening Center.
